# Experimental data: publication PMC3567257 (Biochemistry, 2012)
# Numbering of substitutions follows the chain as printed. Counter-ions that a name gives are not always drawn. Like-named read-outs stand apart in the source and are kept apart here.
# Assays:
# JARID1A PHD3 [1] = target: T1, JARID1A PHD3 (Homo sapiens, UniProt P29375); assay: Affinity pull down with TMR-labeled HaloTag-JARID1A PHD3; format: binding; conditions: for inhibition of JARID1A PHD3 in affinity pull down: compound 0–500 μM
# T1 sequence (P29375 1601-1660): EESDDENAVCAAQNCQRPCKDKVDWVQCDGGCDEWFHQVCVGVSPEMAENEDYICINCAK
# How it was run: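 Streptavidin-agarose beads are loaded with biotinylated histone peptide (about 300 pmol per 6.6 μL bed volume) in 1% BSA-HBST for 30 min. HaloTag-JARID1A PHD3 is prelabeled with TMR ligand (10 μM each, 15 min, dark) and used at 100 nM final with beads. Compound is 0–500 μM at 5% DMSO, 45 min ambient, dark. After three HBST washes, beads are boiled in SDS buffer, run on 12% SDS-PAGE and scanned for TAMRA fluorescence.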
# JARID1A PHD3 D1629A = target: T2, JARID1A PHD3 D1629A (Homo sapiens, UniProt P29375, D1629A); format: binding; conditions: D1629 mutation, independent of substitution
# T2 sequence (P29375 1601-1660 D1629A): T1 sequence (P29375 1601-1660) with D29A
# JARID1A PHD3 D1629N = target: T3, JARID1A PHD3 D1629N (Homo sapiens, UniProt P29375, D1629N); format: binding; conditions: D1629 mutation, independent of substitution
# T3 sequence (P29375 1601-1660 D1629N): T1 sequence (P29375 1601-1660) with D29N
# JARID1A PHD3 [2] = target: T1, JARID1A PHD3; assay: HaloTag assay for histone peptide binding; conditions: for effect on JARID1A PHD3 binding to H3K4me3 peptide in HaloTag assay: compound 0–200 μM
# How it was run: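 (HQ)5-HaloTag-JARID1A PHD3 (40 μM as added) is captured on HaloTag-ligand plates for 2 h with shaking, then washed with HBST. […] Detection uses streptavidin-HRP (1:2,000, 20 min), six washes and chemiluminescence. Diluent is StabilCoat with 0.5 mM TCEP, at ambient temperature. IC50 is fitted from relative binding versus log[inhibitor].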
# GST-JARID1A PHD3 = target: T4, GST-JARID1A PHD3 (Homo sapiens, UniProt P29375); assay: Fluorescence polarization binding assay; conditions: for loss of polarization (loss of peptide binding): up to 200 μM
# T4 sequence (P29375 1601-1660): T1 sequence (P29375 1601-1660)
# JARID1A PHD3 [3] = target: T1, JARID1A PHD3; assay: Zinc ejection study; format: biochemical; conditions: for zinc release from JARID1A PHD3 (PAR assay): increasing concentrations
# How it was run: (§1)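 His6-JARID1A PHD3 or (HQ)5-HaloTag reader-domain fusion at 5 μM was treated with increasing test compound concentrations in 10 mM PAR, 30 mM HEPES, 150 mM NaCl, pH 7.4, 5% v/v DMSO. Triplicates were shaken 10 min. A boiled DMSO-only sample served as the destabilization-induced zinc release reference. Zinc release was read as absorbance at 500 nm, with DMSO-only values subtracted.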
# AIRE PHD1 [4] = target: T5, AIRE PHD1 (Homo sapiens, UniProt O43918); assay: HaloTag assay counterscreen; format: binding; conditions: 0, 50, 100, 200 μM
# T5 sequence (O43918 293-354): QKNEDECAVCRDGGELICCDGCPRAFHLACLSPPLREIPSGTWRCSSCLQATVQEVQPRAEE
# BHC80 PHD [5] = target: T6, BHC80 PHD (Homo sapiens, UniProt Q96BD5); assay: HaloTag assay counterscreen; format: binding; conditions: 0, 50, 100, 200 μM
# T6 sequence (Q96BD5 486-543): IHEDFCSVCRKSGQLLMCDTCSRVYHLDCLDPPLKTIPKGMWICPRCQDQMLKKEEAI
# RAG2 PHD [6] = target: T7, RAG2 PHD (Mus musculus, UniProt P21784); assay: HaloTag assay counterscreen; format: binding; conditions: 0, 50, 100, 200 μM
# T7 sequence (P21784 414-487): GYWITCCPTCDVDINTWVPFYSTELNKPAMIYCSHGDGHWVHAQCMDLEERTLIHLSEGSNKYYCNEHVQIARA
# JMJD2A DTD [7] = target: T8, JMJD2A DTD (Homo sapiens, UniProt O75164); assay: HaloTag assay counterscreen; format: binding; conditions: 0, 50, 100, 200 μM
# T8 sequence (O75164 895-1011): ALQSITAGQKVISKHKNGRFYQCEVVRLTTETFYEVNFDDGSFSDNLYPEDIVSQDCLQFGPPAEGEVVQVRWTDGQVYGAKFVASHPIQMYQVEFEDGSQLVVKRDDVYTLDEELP
# JMJD2A DTD [8] = target: T8, JMJD2A DTD; assay: Fluorescence polarization counterscreen; format: binding
# How it was run: (§2)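 Test compound titrated into GST-reader fusion at its 90% fraction-bound concentration plus 3 nM fluorescein-labeled H3(1–14) probe. Protein: AIRE PHD1 4 μM and BHC80 PHD 60 μM (K4-unmodified probe); JMJD2A DTD 4 μM and RAG2 PHD 25 μM (K4me3 probe). Buffer was 30 mM HEPES, 150 mM NaCl, pH 7.4, 0.01% Triton X-100. Triplicates read by polarization. IC50 fitted from fraction bound versus log[inhibitor].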
# RAG2 PHD [9] = target: T7, RAG2 PHD; assay: Fluorescence polarization counterscreen; format: binding; conditions: NM: Not measurable within solubility limit of compound
# How it was run: as §2
# AIRE PHD1 [10] = target: T5, AIRE PHD1; assay: Fluorescence polarization counterscreen; format: binding; conditions: H3K4-unmodified probe; NM: Not measurable within solubility limit of compound
# How it was run: as §2
# BHC80 PHD [11] = target: T6, BHC80 PHD; assay: Fluorescence polarization counterscreen; format: binding; conditions: H3K4-unmodified probe; NM: Not measurable within solubility limit of compound
# How it was run: as §2
# [12] = target: T9, wild-type (WT) JARID1A PHD3 (Homo sapiens, UniProt P29375); assay: Dose ratio; format: binding; conditions: di-N-desethylamiodarone 0, 20, 40, 80 μM; tegaserod maleate 0, 80, 160, 320 μM
# T9 sequence (P29375 1601-1660): T1 sequence (P29375 1601-1660)
# [13] = tested on: JARID1A PHD3 D1624 mutants; assay: Dose ratio; format: binding; conditions: di-N-desethylamiodarone 0, 20, 40, 80 μM; tegaserod maleate 0, 80, 160, 320 μM
# How it was run: (§3)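 Fluorescence polarization Schild analysis. Increasing GST-JARID1A PHD3 (wild type or mutant) is titrated against a fixed inhibitor concentration plus 3 nM H3(1–14)K4me3K14fluo probe. The EC50 is determined at each inhibitor level. The dose ratio is the fold change in EC50 with inhibitor relative to EC50 without inhibitor.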
# [14] = tested on: JARID1A PHD3 D1629 mutants; assay: Dose ratio; format: binding; conditions: di-N-desethylamiodarone 0, 20, 40, 80 μM; tegaserod maleate 0, 80, 160, 320 μM
# How it was run: as §3
# AIRE PHD1 [15] = target: T5, AIRE PHD1; assay: Zinc ejection study; format: biochemical; conditions: compared with JARID1A PHD3
# How it was run: as §1
# BHC80 PHD [16] = target: T6, BHC80 PHD; assay: Zinc ejection study; format: biochemical; conditions: compared with JARID1A PHD3
# How it was run: as §1
# [17] = target: T10, JMJD2A double tudor domain (Homo sapiens, UniProt O75164); assay: Zinc ejection study; format: biochemical
# T10 sequence (O75164 895-1011): T8 sequence (O75164 895-1011)
# How it was run: as §1
molecule,measurement,setting,value
H3K4me3 peptide: histone H3 peptide trimethylated at lysine 4; unlabeled competitor or fluorescein-labeled H3(1–14) probe,IC50,"JARID1A PHD3 [1]; read-out: experimental IC50, peptide competition in affinity pull down",13.6 ± 4.5 µM
same,defect in affinity relative to wild-type,JARID1A PHD3 D1629A,greater than 10 fold
same,defect in affinity relative to wild-type,JARID1A PHD3 D1629N,greater than 10 fold
unmethylated H3 peptide: histone H3 peptide unmodified at lysine 4 (ARTKQTARKSTEW; E(PEG-biotin) at position 12),inhibition of JARID1A PHD3 by peptide competition in HaloTag assay,JARID1A PHD3 [2]; 25 μM peptide,did not significantly inhibit
CCCCc1oc2ccc(NS(C)(=O)=O)cc2c1C(=O)c1ccc(OCCCN(CCCC)CCCC)cc1 [dronedarone],effect on JARID1A PHD3 binding to H3K4me3 peptide in HaloTag assay,JARID1A PHD3 [2],inhibited JARID1A PHD3
c1ccc2c(c1)Nc1ccccc1S2 [phenothiazine],effect on JARID1A PHD3 binding to H3K4me3 peptide in HaloTag assay,JARID1A PHD3 [2],significantly reduced signal
same,loss of polarization (loss of peptide binding),GST-JARID1A PHD3,did not cause a significant loss in polarization
"CSS(C)(=O)=O [MMTS, methyl methanethiosulfonate]",EC50,"JARID1A PHD3 [3]; read-out: concentration for half-maximal zinc loss (PAR assay), 5 μM His6-JARID1A PHD3",33 µM
"CCCCc1oc2ccccc2c1C(=O)c1cc(I)c(OCCNCC)c(I)c1 [Desethylamiodarone, desethylamiodarone]",inhibition of JARID1A PHD3 in fluorescence polarization assay,GST-JARID1A PHD3; within the concentration range tested,Neither dimethyl-AMI analog nor desethyl-AMI significantly inhibited
"[H]/N=C(/NCCCCC)N/N=C/c1c[nH]c2ccc(OC)cc12 [tegaserod, Tegaserod maleate]",effect on JARID1A PHD3 binding to H3K4me3 peptide in HaloTag assay,JARID1A PHD3 [2],significantly reduced signal
same,"loss of peptide binding, AIRE PHD1, HaloTag assay",AIRE PHD1 [4],Modest reductions in binding
same,"loss of peptide binding, BHC80 PHD, HaloTag assay",BHC80 PHD [5],Modest reductions in binding
same,"loss of peptide binding, RAG2 PHD, HaloTag assay",RAG2 PHD [6],Modest reductions in binding
same,"loss of peptide binding, JMJD2A DTD, HaloTag assay",JMJD2A DTD [7],Modest reductions in binding
same,inhibition of JARID1A PHD3 in affinity pull down,JARID1A PHD3 [1],inhibited JARID1A PHD3
same,IC50,GST-JARID1A PHD3,74 ± 16 µM
same,IC50,JMJD2A DTD [8],95 ± 9.8 µM
same,"IC50 towards RAG2 PHD, fluorescence polarization assay",RAG2 PHD [9],exceeded the solubility limits
same,"IC50 towards AIRE PHD1, fluorescence polarization assay",AIRE PHD1 [10],exceeded the solubility limits
same,"IC50 towards BHC80 PHD, fluorescence polarization assay",BHC80 PHD [11],exceeded the solubility limits
same,zinc release from JARID1A PHD3 (PAR assay),JARID1A PHD3 [3],not causing zinc release
same,shift of EC50 / dose ratio with increasing fixed inhibitor,[12],increase in EC50 values
same,shift of EC50 / dose ratio with increasing fixed inhibitor,[13],dose ratios were less pronounced than for WT JARID1A PHD3
same,shift of EC50 / dose ratio with increasing fixed inhibitor,[14],dose ratios that remained near one
"CCCCc1oc2ccccc2c1C(=O)c1cc(I)c(OCCN)c(I)c1 [Di-N-desethylamiodarone, di-N-desethylamiodarone]",shift of EC50 / dose ratio with increasing fixed inhibitor,[12],increase in EC50 values
same,shift of EC50 / dose ratio with increasing fixed inhibitor,[13],dose ratios were less pronounced than for WT JARID1A PHD3
same,shift of EC50 / dose ratio with increasing fixed inhibitor,[14],dose ratios that remained near one
CCc1oc2ccccc2c1C(=O)c1cc(Br)c(O)c(Br)c1 [benzbromarone],effect on JARID1A PHD3 binding to H3K4me3 peptide in HaloTag assay,JARID1A PHD3 [2],"but not benzbromarone, inhibited JARID1A PHD3"
"CCCCc1oc2ccccc2c1C(=O)c1cc(I)c(OCCN(CC)CC)c(I)c1 [Amiodarone, amiodarone HCl]",effect on JARID1A PHD3 binding to H3K4me3 peptide in HaloTag assay,JARID1A PHD3 [2],significantly reduced signal
same,"loss of peptide binding, AIRE PHD1, HaloTag assay",AIRE PHD1 [4],but not AIRE PHD1 or BHC80 PHD
same,"loss of peptide binding, BHC80 PHD, HaloTag assay",BHC80 PHD [5],but not AIRE PHD1 or BHC80 PHD
same,"loss of peptide binding, RAG2 PHD, HaloTag assay",RAG2 PHD [6],significantly affected
same,"loss of peptide binding, JMJD2A DTD, HaloTag assay",JMJD2A DTD [7],significantly affected
same,loss of polarization (loss of peptide binding),GST-JARID1A PHD3,did not cause a significant loss in polarization
same,zinc release from JARID1A PHD3 (PAR assay),JARID1A PHD3 [3],not causing zinc release
O=C(O)/C=C\C(=O)O [maleate],effect on JARID1A PHD3 binding to H3K4me3 peptide in HaloTag assay,JARID1A PHD3 [2],not maleate
"CCN(CC)C(=S)SSC(=S)N(CC)CC [disulfiram, tetraethylthiuram disulfide]",effect on JARID1A PHD3 binding to H3K4me3 peptide in HaloTag assay,JARID1A PHD3 [2],significantly reduced signal
same,"loss of peptide binding, AIRE PHD1, HaloTag assay",AIRE PHD1 [4],Significant (by p-value) loss of peptide binding
same,"loss of peptide binding, BHC80 PHD, HaloTag assay",BHC80 PHD [5],Significant (by p-value) loss of peptide binding
same,"loss of peptide binding, RAG2 PHD, HaloTag assay",RAG2 PHD [6],Significant (by p-value) loss of peptide binding
same,inhibition of JARID1A PHD3 in affinity pull down,JARID1A PHD3 [1],inhibited JARID1A PHD3
same,loss of polarization (loss of peptide binding),GST-JARID1A PHD3,did not cause a significant loss in polarization
same,EC50,JARID1A PHD3 [3],10 µM
same,"susceptibility to zinc ejection, AIRE PHD1",AIRE PHD1 [15],similarly susceptible
same,"susceptibility to zinc ejection, BHC80 PHD",BHC80 PHD [16],similarly susceptible
same,zinc release from JMJD2A double tudor domain,[17],No zinc release was observed
